FGF22 binding: binders of human FGF22 protein, primary screen, FGF22 synaptogenesis inhibitor project, biophysical, thermal shift, single point; Fibroblast growth factor 22 (Homo sapiens), Q9HCT0; recombinant FGF22 thermal shift, SYPRO orange fluorescence; percent of sucrose octasulfate shift, DMSO zero; activity (Tm shift, normalised), % at 9.99 µM; 340,000 tested, 1.5% active;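 active = mean Tm shift, scaled 0 neutral to 100 positive control, at about 1.3% or above, every replicate too, limit read from the data; inconclusive = no clear call, values can overlap the other calls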
Target sequence (Q9HCT0 whole entry, looked up): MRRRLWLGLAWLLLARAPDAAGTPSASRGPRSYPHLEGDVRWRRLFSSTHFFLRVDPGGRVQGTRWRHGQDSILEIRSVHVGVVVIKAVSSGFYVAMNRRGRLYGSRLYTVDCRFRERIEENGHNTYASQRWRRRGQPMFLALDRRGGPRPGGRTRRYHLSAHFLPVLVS
FN deposit inh: inhibitors of fibronectin matrix deposition, primary screen, AH1F cells, Alexa488-fibronectin fluorescence, plate reader. AID 743247, 2014. AH1F fibroblasts, overnight. 350,000 tested, 0.086% active. inhibition, % at 12.6 µM;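 active = mean inhibition across replicates of 30% or more, regardless of how many single replicates reach that level; inconclusive = mean under 30% yet at least half of replicates reach 30%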;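 note: positive control wells lacked labelled fibronectin entirely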
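Schedule: 1 h cell adhesion before compound, then overnight fibronectin incubation; test system: AH1F fibroblast monolayer depositing Alexa488-labelled fibronectin into matrix; quantity: 10000 AH1F cells per well; probe or stimulus: fluorescent fibronectin at 24 nM final; signal: fluorescence, ex 485 nm, em 525 nm; evaluation: percent inhibition as loss of matrix-bound fibronectin fluorescence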
XiGFP reactiv: activators of inactive X chromosome reactivation, primary screen, imaging, XiGFP fibroblasts, GFP high-content imaging, set 2 | XiGFP mouse fibroblasts, % GFP-positive cells imaging, 3 d; cells co-treated with 5-aza-dC sensitizer; scaled so ellipticine positive control = 100% | activation, % at 7.58 µM | 360,000 tested, 0.055% active;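 active = mean normalized replicate activation at least 10% and every replicate at or above 10%; inconclusive = only one of the two criteria met; inactive = mean below 10% and not all replicates reach 10%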;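 note: 0% = median of on-plate neutral control wells and 100% = ellipticine 6 µM median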
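System: 68-5-11 XiGFP fibroblast line | Buffer or medium: DMEM containing 5-aza-dC | Compound: Single point | Times: Compounds 3 days, fix/stain 15 min at room temperature | Benchmarks: Positive control ellipticine, 6 µM final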
DENV2 CPE: inhibitors of DENV2 cytopathic effect, primary screen, cell-based, plate reader, single concentration; CPE inhibition, % at 9.99 µM; AID 651640, 2012; DENV2-infected cells, cytopathic effect rescue; 350,000 tested, 1.7% active; in the data active = CPE inhibition above about 20%, passing the limit was not always enough; inconclusive = no clear call, values can overlap the other calls; tested in BHK-21 cells;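 note: 0% = median of neutral control wells and 100% = median of positive control wells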
ARNT TACC3 PPI: disruptors of ARNT/TACC3 protein interaction, primary screen, biochemical, AlphaScreen, single concentration; 390,000 tested, 0.66% active; AlphaScreen His-ARNT PAS-B/GST-TACC3 binding, luminescence; TACC3 fragment carries E629A point mutation; Transforming acidic coiled-coil-containing protein 3 (Homo sapiens), Q9Y6A5; inhibition, % at 9.99 µM;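 active = mean inhibition of replicates at least 50% and at least half of replicates each reaching 50%; inconclusive = half or more replicates reach 50% but mean below 50%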;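 note: 0% = complete ARNT plus TACC3 wells and 100% = ARNT alone without TACC3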
SIRT5 block: SIRT5 desuccinylase inhibitors, primary screen, biochemical, fluorescence imaging, single point, set 5; Purified SirT5, succinyl-peptide AMC, trypsin-coupled fluorescence; 330,000 tested, 1.1% active; AID 652115, 2013; inhibition, % at 15 µM; in the data active = inhibition above about 15%; inconclusive = no clear call, values can overlap the other calls
Target sequence (Q9NXA8 whole entry, looked up): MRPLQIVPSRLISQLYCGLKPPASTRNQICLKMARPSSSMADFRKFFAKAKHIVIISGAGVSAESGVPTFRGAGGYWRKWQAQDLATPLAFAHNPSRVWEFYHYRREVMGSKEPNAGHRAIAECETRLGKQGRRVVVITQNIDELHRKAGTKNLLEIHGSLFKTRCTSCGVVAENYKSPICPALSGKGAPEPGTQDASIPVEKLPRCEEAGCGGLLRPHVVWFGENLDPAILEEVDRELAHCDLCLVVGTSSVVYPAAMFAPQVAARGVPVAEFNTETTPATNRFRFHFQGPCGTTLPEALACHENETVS
An asterisk follows results filed as active; ? = inconclusive; · = not tested or not shown. Compounds with a hit are over-represented: about 3.8% of the library has one in this group of screens.

SMILES	FGF22 binding	FN deposit inh	XiGFP reactiv	DENV2 CPE	ARNT TACC3 PPI	SIRT5 block
CC(C)NC(=O)Nc1ccc2c(c1)C(=O)N(C)[C@@H]1CC[C@@H](CC(=O)NCc3ccc(F)cc3)O[C@@H]1CO2	0	-1	0	-1	19	-6
COc1ccc(C(C)=O)cc1Cn1c(C)c(C(=O)NCCC#N)sc1=O	0	2	0	71*	·	·
Clc1ccccc1OCCNc1nc(NCC2CC2)nc2ccsc12	-1	-1	0	0	·	23*
CCCn1cc(S(=O)(=O)c2ccc(C)cc2)c(=O)c2cc(OC)c(OC)cc21	0	-23	0	8	7	20*
Cc1ccnc(NC(=O)c2ccc(Cl)c(S(=O)(=O)N3CCCCC3)c2)c1	0	11	0	5	22	-3
COc1ccc(NC(=O)Nc2ccc3c(c2)C(=O)N([C@H](C)CO)C[C@@H](C)[C@@H](CN(C)C(=O)Nc2ccc(OC)cc2)OCCCC[C@@H](C)O3)cc1	·	-4	0	48*	·	·
C[C@@H]1CN([C@@H](C)CO)C(=O)c2c(c3ccccc3n2C)-c2ccccc2CO[C@H]1CN(C)Cc1ccc(-c2ccccc2)cc1	0	12	0	-3	·	4
CC(C)(C)NC(=O)NC(=O)CN1CCCCCCC1	0	·	-1	·	1	-17
CCCCN(CCCC)Cc1ccc(C(=O)NN)o1	44*	-3	0	-5	14	0
COc1ccc(C(=O)N2CCCC(CCC(=O)NCc3ccc(F)c(F)c3)C2)o1 (centres undefined)	43*	·	0	-3	-4	2
C[C@H](CO)N1C[C@H](C)[C@H](CN(C)Cc2cccc(C(F)(F)F)c2)OCc2ccccc2-c2ccccc2C1=O	-1	-18	1	-1	·	20*
C/C=C/c1ccc2c(c1)O[C@H](CN(C)C(=O)NC(C)C)[C@H](C)CN([C@@H](C)CO)S2(=O)=O	0	-7	-1	-5	-5	-1
CN(C(=O)c1ccc(NC(=O)Cc2ccc(NC(=O)C3CCN(C(=O)C4CCCCC4)CC3)cc2)cc1)C1CCCC1	0	-1	0	86*	-4	-3
C[C@H]1CN([C@@H](C)CO)S(=O)(=O)c2ccc(-c3ccccc3)cc2O[C@H]1CN(C)Cc1ccccc1	·	1	-1	·	·	·
CNC(=O)C[C@H]1CC[C@@H]2[C@@H](COc3ccc(NS(=O)(=O)c4ccc(F)cc4)cc3C(=O)N2C)O1	0	4	0	7	-4	·
NS(=O)(=O)c1ccc(CCNC(=O)c2cc(-c3ccc(Br)cc3)nc3ccccc23)cc1	·	-2	0	·	-3	·
Cc1ccc(Cc2c(-c3ccc(Br)cc3)nc3cc(C)ccn23)cc1	0	10	0	6	·	28*
C=CCn1c(SCC(=O)c2ccc(O)c(O)c2)nnc1-c1ccc(OC)cc1	0	1	0	6	7	-2
O=C(CN1CCCCC1)NC(=O)NC1CCCC1	43*	-2	0	5	-7	3
O=C(C[C@@H]1CC[C@@H]2[C@H](COC[C@H](O)CN2C(=O)c2ccc3c(c2)OCO3)O1)NCCN1CCCCC1	0	-3	0	2	-6	-3
C[C@@H]1CCCn2nncc2COCCNC1=O	·	-2	0	·	·	·
COC(=O)/C=C1/C(=O)N/C(=N\c2nc(C)cc(C)n2)N1c1ccc(OC)cc1	44*	2	0	-6	-10	0
COCCSc1ccccc1C(=O)N1CCc2ccccc2C1	43*	7	0	2	-7	-6
Cc1ccc(S(=O)(=O)N(C)C[C@H]2Oc3c(NC(=O)c4cnccn4)cccc3C(=O)N([C@H](C)CO)C[C@H]2C)cc1	0	·	0	-3	13	-1
O=C(Nc1cccc(F)c1)/C(=C\c1cccnc1)NC(=O)c1ccco1	44*	-36	0	-1	·	-3
SMILES	FGF22 binding	FN deposit inh	XiGFP reactiv	DENV2 CPE	ARNT TACC3 PPI	SIRT5 block
Cc1cccc(NC(=O)c2ccc(S(=O)(=O)N3CCCCC3)cc2)n1	0	38*	0	-3	-4	·
O=C(Nc1nnc(C2=COCCO2)o1)c1ccc(F)cc1	0	·	0	4	50*	2
O=C(COC(=O)CNC(=O)c1ccccc1F)Nc1cccnc1Cl	43*	2	0	8	-5	-1
N#CCc1c(C#N)c(N)nc(Nc2ccccc2)c1C#N	0	5	0	11	10	17*
COc1cc(OC)cc(-c2c(-c3cccs3)c3cc(-c4ccc5c(c4)OCO5)ccc3n2C)c1	0	1	0	14	0	·
Cc1ccccc1NC(=O)CN1C(=O)S/C(=C\c2ccc(-c3cc(C(=O)O)ccc3C)o2)C1=O	0	-8	40*	12	-3	-3
NS(=O)(=O)c1ccc(NC(=O)COC(=O)CCC2CCCC2)cc1	0	3	0	5	-4	-4
CC(=O)N1CCCCN2[C@H](CO)[C@H](c3ccc(-c4cccc(C(=O)N(C)C)c4)cc3)[C@H]2C1	1	·	0	-9	-6	1
CCCN1[C@@H]2Cn3c(ccc(C4=CCCCC4)c3=O)[C@H]1[C@@H](C(=O)NCC(F)(F)F)[C@@H]2CO	0	·	0	2	-6	-13
O=C(C[C@H]1C=C[C@H](NS(=O)(=O)c2ccc(F)cc2)[C@H](CO)O1)NCCc1ccncc1	0	·	0	6	-1	-1
O=c1cnnc(SCc2ccc([N+](=O)[O-])cc2)[nH]1	43*	-7	0	0	·	-1
CCCNC(=O)N(C)C[C@H]1Oc2ncc(C#CC3(O)CCCC3)cc2C(=O)N([C@@H](C)CO)C[C@H]1C	0	·	0	1	0	9
c1csc(CNc2ncnc3ccc(-c4ccc5c(c4)OCO5)cc23)c1	44*	7	0	·	18	4
C[C@]12C(=O)N(c3ccccc3)C(=O)N1[C@H]1c3ccccc3OC[C@@H]1[C@H]2c1ccccc1	0	4	0	7	-1	·

From PubChem
